Experimental data: ChEMBL document CHEMBL1240422, “Design, synthesis and biological evaluation of 3,5-diaryl-isoxazoline/isoxazole-pyrrolobenzodiazepine conjugates as potential anticancer agents” (2010)
Calls of active or inactive are those of the source. The rule behind the calls is not given here.

Columns and labels:
A-375 [1] = assay: Cytotoxicity against human A375 cells at 4 uM after 24 hrs […]; assay type: functional, cell-based
A-375 [2] = assay: Cell cycle arrest in human A375 cells assessed as accumulation at G0/G1 phase at 4 uM after 24 hrs using propidium iodide staining by FACS; assay type: functional
Summary of the method: (§1)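 Treated A375 cells (24 h) were harvested with trypsin-EDTA and fixed in ice-cold 70% ethanol (4 °C, 30 min). After a PBS wash, they were incubated with 1 mg/mL RNase A (37 °C, 30 min) and stained with propidium iodide solution containing trisodium citrate and Triton X-100. DNA content was measured by flow cytometry on 20,000 events. Controls were DMSO-treated.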

A-375 [3] = assay: Cell cycle arrest in human A375 cells assessed as accumulation at S phase at 4 uM after 24 hrs using propidium iodide staining by FACS; assay type: functional; summary of the method: as §1
A-375 [4] = assay: Cell cycle arrest in human A375 cells assessed as accumulation at G2/M phase at 4 uM after 24 hrs using propidium iodide staining by FACS; assay type: functional; summary of the method: as §1

COc1ccc(/C=C\c2cc(OC)c(OC)c(OC)c2)cc1O [COMBRETASTATIN A4]
Activity (A-375 [1]): Active | Activity (A-375 [2]): 49.08% | Activity (A-375 [3]): 38.1% | Activity (A-375 [4]): 12.81%
